ChEMBL document CHEMBL1148384, “Design and synthesis of peptidomimetic protein farnesyltransferase inhibitors as anti-Trypanosoma brucei agents” (J Med Chem, 2004)
pEC50, pIC50: −log10 of the molar value.

How the values were obtained:
[1] = tested on: NIH3T3; assay: Effective dose against murine 3T3 fibroblasts cells; type: functional; conditions: Mus musculus, read-out: ED50 (the source's name)
Procedure, shortened: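 Murine 3T3 fibroblasts were grown in RPMI 1640 with 10% FBS and held 72 h with compound at 37 °C, 5% CO2.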

[2] = tested on: Trypanosoma brucei rhodesiense; assay: Dose required to inhibit growth of Trypanosoma brucei rhodesiense; 14->60 uM; type: functional; conditions: read-out: ED50 (the source's name)
Procedure, shortened: (§1)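 Bloodstream-form trypomastigotes of strain STIB 900 were grown in HMI-18 with nonessential amino acids, glucose and 15% heat-inactivated FCS at 37 °C, 5% CO2. Compounds were given as serial dilutions, in triplicate, from 1 × 10^4 cells/well. Cultures ran 72 h before Alamar Blue read-out, and ED50 was fitted.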

[3] = tested on: Protein farnesyltransferase (Trypanosoma brucei); assay: Inhibition of Trypanosoma brucei protein farnesyltransferase at 50 nM (82-87%)
[4] = tested on: Trypanosoma brucei brucei; assay: Effective dose required to inhibit the growth of Trypanosoma brucei; type: functional; conditions: read-out: ED50 (the source's name)
Procedure, shortened: (§2)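 Bloodstream-form strain 427 was grown in HMI-9 with 10% FBS at 37 °C, 5% CO2. Cells were seeded at 1 × 10^4 trypomastigotes/well in triplicate, with serial dilutions from 20 mM DMSO stocks. Growth was read with Alamar Blue at 48 h, pentamidine served as positive control, and ED50 was fitted from the curves.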

[5] = tested on: protein farnesyltransferase (Trypanosoma brucei); assay: Inhibition of against Trypanosoma brucei protein farnesyltransferase at 50 nM concentration
[6] = tested on: Trypanosoma brucei rhodesiense; assay: Dose required to inhibit growth of Trypanosoma brucei rhodesiense; 0.14-0.8 uM; type: functional; conditions: read-out: ED50 (the source's name); procedure, shortened: as §1
[7] = tested on: Trypanosoma brucei brucei; assay: Dose required to inhibit growth of Trypanosoma brucei; 0.5-5 uM; type: functional; conditions: read-out: ED50; procedure, shortened: as §2
[8] = tested on: protein farnesyltransferase (Trypanosoma brucei); assay: Inhibition of Trypanosoma brucei protein farnesyltransferase at 50 nM (0-14%)
[9] = tested on: NIH3T3; assay: Dose required against murine 3T3 fibroblasts cells; 1-10 uM; type: functional; conditions: Mus musculus, read-out: ED50 (the source's name)
[10] = tested on: Trypanosoma brucei rhodesiense; assay: Effective dose required to inhibit the growth of Trypanosoma brucei rhodesiense; type: functional; conditions: read-out: ED50 (the source's name); procedure, shortened: as §1
[11] = biological target: protein farnesyltransferase (Trypanosoma brucei); assay: Inhibition of Trypanosoma brucei protein farnesyltransferase
[12] = tested on: protein farnesyltransferase (Trypanosoma brucei); assay: Inhibition of Trypanosoma brucei protein farnesyltransferase at 50 nM concentration (65-74%)
[13] = tested on: protein farnesyltransferase (Trypanosoma brucei); assay: Inhibition of Trypanosoma brucei protein farnesyltransferase at 50 nM (0-17%)
[14] = tested on: Trypanosoma brucei rhodesiense; assay: Dose required to inhibit growth of Trypanosoma brucei rhodesiense; 0.38-0.92 uM; type: functional; conditions: read-out: ED50; procedure, shortened: as §1
[15] = tested on: Trypanosoma brucei brucei; assay: Dose required to inhibit growth of Trypanosoma brucei; 1-5 uM; type: functional; conditions: read-out: ED50; procedure, shortened: as §2
[16] = tested on: Trypanosoma brucei brucei; assay: Dose required to inhibit growth of Trypanosoma brucei; 1-10 uM; type: functional; conditions: read-out: ED50 (the source's name); procedure, shortened: as §2
[17] = tested on: protein farnesyltransferase (Trypanosoma brucei); assay: Inhibition of Trypanosoma brucei protein farnesyltransferase at 50 nM (29-41%)

| Compound | pEC50 [1] | pEC50 [4] | inhibition [5] [%] | pEC50 [10] | other results |
| --- | --- | --- | --- | --- | --- |
| CSCC[C@H](NC(=O)c1ccc(NCc2cncn2Cc2ccc([N+](=O)[O-])cc2)cc1-c1ccccc1)C(=O)O | < 5.00 | < 5.00 | – | – | pEC50 [2]: < 4.22; inhibition [3]: 87% |
| N#Cc1ccc(Cn2cncc2CNc2ccc(C(=O)Nc3cccc(C#N)c3)c(-c3ccccc3)c2)cc1 | < 5.00 | < 5.00 | 2.2 | – | – |
| COC(=O)[C@H](CCSC)NC(=O)c1ccc(NCc2cncn2Cc2ccc(Cl)cc2)cc1-c1ccccc1 | < 5.00 | – | – | – | pEC50 [6]: ≥ 6.10; pEC50 [7]: ≥ 5.30; inhibition [8]: ≤ 14% |
| CCCCCn1cncc1CNc1ccc(C(=O)N[C@@H](CCSC)C(=O)O)c(-c2ccccc2)c1 | – | – | 80.6 | – | – |
| CSCC[C@H](NC(=O)c1ccc(CNCc2c[nH]cn2)cc1-c1ccccc1C)C(=O)OCc1ccccc1 | – | 7.70 | 41.7 | – | pEC50 [9]: < 5.00 |
| CCCCC(CC)OC(=O)[C@H](CCSC)NC(=O)c1ccc(CNCc2c[nH]cn2)cc1-c1ccccc1C (some centres undefined) | – | 7.70 | 15.2 | 7.70 | pEC50 [9]: < 5.00 |
| N#CCNC(=O)c1ccc(NCc2cncn2Cc2ccc(C#N)cc2)cc1-c1ccccc1 | < 5.00 | < 5.00 | 0 | 4.35 | – |
| CSCC[C@H](NC(=O)c1ccc(NCc2cn(Cc3ccc(-c4ccccc4)cc3)cn2)cc1-c1ccccc1)C(=O)O | – | – | 4.5 | – | – |
| COC(=O)[C@H](CCSC)NC(=O)c1ccc(NC[C@@H](N)CS)cc1-c1ccccc1 | < 4.60 | 6.15 | – | – | pIC50 [11]: 7.40 |
| CSCC[C@H](NC(=O)c1ccc(NCc2cncn2Cc2cccc(Cl)c2)cc1-c1ccccc1)C(=O)O | < 5.00 | < 5.00 | – | < 4.22 | inhibition [12]: ≤ 74% |
| CCOC(=O)[C@H](CCSC)NC(=O)c1ccc(CNCc2c[nH]cn2)cc1-c1ccccc1C | 5.00 | 8.00 | 10.4 | 8.30 | – |
| CSCNC(=O)c1ccc(NCc2cncn2Cc2ccc(C#N)cc2)cc1-c1ccccc1 | < 5.00 | < 5.00 | 17.1 | 5.52 | – |
| COC(=O)[C@H](CCSC)NC(=O)c1ccc(NCc2cncn2Cc2cccc([N+](=O)[O-])c2)cc1-c1ccccc1 | < 5.00 | – | – | – | inhibition [13]: ≤ 17%; pEC50 [14]: ≥ 6.04; pEC50 [15]: ≥ 5.30 |
| CCCCCn1cnc(CNc2ccc(C(=O)N[C@@H](CCSC)C(=O)O)c(-c3ccccc3)c2)c1 | – | – | 11.5 | – | – |
| COC(=O)[C@H](CCSC)NC(=O)c1ccc(NCc2cncn2Cc2cccc(Cl)c2)cc1-c1ccccc1 | < 5.00 | – | – | – | inhibition [13]: ≤ 17%; pEC50 [14]: ≥ 6.04; pEC50 [15]: ≥ 5.30 |
| COC(=O)[C@H](CCSC)NC(=O)c1ccc(NCc2cncn2Cc2ccccc2Cl)cc1-c1ccccc1 | < 5.00 | – | 0 | – | pEC50 [16]: ≥ 5.00 |
| CSCC[C@H](NC(=O)c1ccc(NCc2cncn2Cc2ccccc2C#N)cc1-c1ccccc1)C(=O)O | < 5.00 | < 5.00 | – | < 4.22 | inhibition [17]: ≤ 41% |
| C=COC(=O)[C@H](CCSC)NC(=O)c1ccc(CNCc2c[nH]cn2)cc1-c1ccccc1C | – | 8.00 | 4.9 | 8.05 | pEC50 [9]: < 5.00 |
| COC(=O)[C@H](CCSC)NC(=O)c1ccc(CNCc2cncn2Cc2ccc(C#N)cc2)cc1-c1ccccc1C | < 5.00 | 6.30 | 7 | 7.00 | – |
| N#Cc1ccc(Cn2cncc2CNc2ccc(C(=O)NCC3CCCCC3)c(-c3ccccc3)c2)cc1 | < 5.00 | – | 18.6 | 5.49 | pEC50 [16]: < 5.00 |
| COC(=O)[C@H](CCSC)NC(=O)c1ccc(NCc2cncn2Cc2cccc(C#N)c2)cc1-c1ccccc1 | < 5.00 | – | – | – | inhibition [13]: ≤ 17%; pEC50 [14]: ≥ 6.04; pEC50 [15]: ≥ 5.30 |
| CSCC[C@H](NC(=O)c1ccc(NC[C@@H](N)CS)cc1-c1ccccc1)C(=O)O | < 4.60 | < 4.60 | – | 5.04 | – |
| CSCC[C@H](NC(=O)c1ccc(NCc2cncn2Cc2ccc(C#N)cc2)cc1-c1ccccc1)C(=O)O | < 5.00 | < 5.00 | – | < 4.22 | inhibition [3]: ≤ 87% |
| COC(=O)[C@H](CCSC)NC(=O)c1ccc(NCc2cncn2Cc2ccc(C#N)cc2)cc1-c1ccccc1 | < 5.00 | – | – | – | pEC50 [6]: ≥ 6.10; pEC50 [7]: ≥ 5.30; inhibition [8]: ≤ 14% |

| Compound | pEC50 [1] | pEC50 [4] | inhibition [5] [%] | pEC50 [10] | other results |
| --- | --- | --- | --- | --- | --- |
| CSCC[C@H](NC(=O)c1ccc(NCc2cncn2Cc2ccc(C)cc2)cc1-c1ccccc1)C(=O)O | < 5.00 | < 5.00 | – | – | pEC50 [2]: < 4.22; inhibition [3]: ≤ 87% |
| COC(=O)[C@H](CCSC)NC(=O)c1ccc(CNCc2c[nH]cn2)cc1-c1ccccc1C | 4.60 | 7.60 | 41 | 8.59 | – |
| N#Cc1ccc(Cn2cncc2CNc2ccc(C(=O)NCc3ccccc3)c(-c3ccccc3)c2)cc1 | < 5.00 | 5.00 | 1.2 | 5.09 | – |
| CSCC[C@H](NC(=O)c1ccc(NCc2cncn2Cc2cccc(C)c2)cc1-c1ccccc1)C(=O)O | < 5.00 | < 5.00 | – | < 4.22 | inhibition [12]: ≤ 74% |
| COC(=O)[C@H](CCSC)NC(=O)c1ccc(NCc2cncn2Cc2cccc(C)c2)cc1-c1ccccc1 | < 5.00 | – | – | – | inhibition [13]: ≤ 17%; pEC50 [14]: ≥ 6.04; pEC50 [15]: ≥ 5.30 |
| CSCC[C@H](NC(=O)c1ccc(NCc2cncn2Cc2cccc(C#N)c2)cc1-c1ccccc1)C(=O)O | < 5.00 | < 5.00 | – | < 4.22 | inhibition [12]: ≤ 74% |
| CSCC[C@H](NC(=O)c1ccc(NCc2cn(CC3CCCCC3)cn2)cc1-c1ccccc1)C(=O)O | – | – | 12 | – | – |
| COC(=O)[C@H](CCSC)NC(=O)c1ccc(NCc2cncn2Cc2ccccc2C)cc1-c1ccccc1 | < 5.00 | – | 0 | – | pEC50 [16]: ≥ 5.00 |
| CSCC[C@H](NC(=O)c1ccc(CN(Cc2c[nH]cn2)Cc2c[nH]cn2)cc1-c1ccccc1C)C(=O)O | < 5.00 | – | – | 6.05 | pEC50 [16]: < 5.00 |
| COC(=O)[C@H](CCSC)NC(=O)c1ccc(NCc2cncn2Cc2ccccc2C#N)cc1-c1ccccc1 | < 5.00 | – | 0 | – | pEC50 [16]: ≥ 5.00 |
| COC(=O)[C@H](CCSC)NC(=O)c1ccc(CN(Cc2c[nH]cn2)Cc2c[nH]cn2)cc1-c1ccccc1C | < 5.00 | 7.00 | 66.2 | 8.82 | – |
| CSCC[C@H](NC(=O)c1ccc(CNCc2c[nH]cn2)cc1-c1ccccc1C)C(=O)OC1CCCCC1 | – | 7.52 | 4.5 | 7.74 | pEC50 [9]: < 5.00 |
| N#Cc1ccc(Cn2cncc2CNc2ccc(C(=O)Nc3cccc([N+](=O)[O-])c3)c(-c3ccccc3)c2)cc1 | < 5.00 | < 5.00 | 9.1 | 5.52 | – |
| COC(=O)[C@H](CCSC)NC(=O)c1ccc(NCc2cncn2Cc2ccc(C)cc2)cc1-c1ccccc1 | < 5.00 | – | – | – | pEC50 [6]: ≥ 6.10; pEC50 [7]: ≥ 5.30; inhibition [8]: ≤ 14% |
| CSCC[C@H](NC(=O)c1ccc(CNCc2[nH]cnc2C)cc1-c1ccccc1C)C(=O)O | < 5.00 | < 5.00 | 68.5 | – | – |
| COC(=O)[C@H](CCSC)NC(=O)c1ccc(NCc2cncn2Cc2ccc([N+](=O)[O-])cc2)cc1-c1ccccc1 | < 5.00 | – | – | – | pEC50 [6]: ≥ 6.10; pEC50 [7]: ≥ 5.30; inhibition [8]: ≤ 14% |
| CSCC[C@H](NC(=O)c1ccc(NCc2cncn2Cc2ccc(Cl)cc2)cc1-c1ccccc1)C(=O)O | < 5.00 | < 5.00 | – | – | pEC50 [2]: < 4.22; inhibition [3]: ≤ 87% |
| CSCC[C@H](NC(=O)c1ccc(NCc2cncn2Cc2ccccc2C)cc1-c1ccccc1)C(=O)O | < 5.00 | < 5.00 | – | < 4.22 | inhibition [17]: ≤ 41% |
| CSCC[C@H](NC(=O)c1ccc(CNCc2c[nH]cn2)cc1-c1ccccc1C)C(=O)OC(C)C | 5.00 | 8.30 | 6.2 | 8.52 | – |
| CSCC[C@H](NC(=O)c1ccc(NCc2cncn2CC2CCCCC2)cc1-c1ccccc1)C(=O)O | – | – | 69.8 | – | – |
| CC(C)NC(=O)c1ccc(NCc2cncn2Cc2ccc(C#N)cc2)cc1-c1ccccc1 | < 5.00 | < 5.00 | 8.4 | 5.28 | – |
| COC(=O)[C@H](CCSC)NC(=O)c1ccc(NCc2cncn2Cc2ccc(-c3ccccc3)cc2)cc1-c1ccccc1 | < 5.00 | – | – | – | pEC50 [6]: < 6.85; pEC50 [7]: ≥ 5.30; inhibition [8]: 14% |
| CSCC[C@H](NC(=O)c1ccc(NCc2cncn2Cc2ccccc2Cl)cc1-c1ccccc1)C(=O)O | < 5.00 | < 5.00 | – | < 4.22 | inhibition [17]: ≤ 41% |
